# Compound activity as filed in PubChem.
# Sampled rows, rich in hits. Any-hit rate of the full collection: about 2.2%.
# M5 PAM: potentiates acetylcholine response at human M5 receptor | CHO-K1 hM5, Fluo-8 calcium, ACh EC20 PAM; 0% = ACh EC20, 100% = ACh EC100 | 360,000 tested, 0.3% active | AID 624038 | activation, % at 3 µM;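 active = activation above the run cutoff, the mean activation of all test compounds plus 3 SD, cut at about 18% in these data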
#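 Test system: CHO-K1 hM5 cells / Doses: single-point, 3 µM nominal / Times: Post-acetylcholine fluorescence recording 140 s / Technique: Fluo-8 calcium fluorescence / Measure: Max/basal fluorescence ratio as % of EC20–EC100 ACh window / Benchmarks: low control EC20 acetylcholine (0%), high control EC100 acetylcholine (100%) / Replicates: one well per compound, no replicates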
# M1 antag: human CHRM1 antagonism; P11229; CHO-K1 hM1, Fluo-8 calcium fluorescence, ACh EC80 antagonist; inhibition, % at 3 µM; 360,000 tested, 1.3% active; AID 588852;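 active = percent inhibition above its own plate's cutoff, namely the mean of that plate's compound wells plus 3 SD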;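 note: peak over basal fluorescence ratio during 140 s after agonist addition; 0% = ACh EC80 plus DMSO and 100% = DMSO alone without agonist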
# CHRM5 agonist: CHRM5 agonism in calcium assay. P08912. CHO-K1 hM5 cells, Fluo-8 calcium fluorescence; 0% DMSO wells, 100% maximal acetylcholine response. activation, % at 3 µM. 360,000 tested, 0.19% active;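 active = activation above the run's mean over test compounds plus 3 SD, cut at about 23% in these data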;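 note: signal is peak over basal fluorescence ratio across the kinetic read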
# CHRM5 antagonist: blocks acetylcholine activation of human M5 receptor | P08912 | CHO-hM5 cells, Fluo-8 calcium fluorescence, ACh EC80 | inhibition, % at 3 µM | 360,000 tested, 0.59% active;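 active = inhibition above a per-plate cutoff, the mean of that plate's test compounds plus 3 SD, cut at about 27% in these data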;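 note: 0% = acetylcholine EC80 with DMSO and 100% = DMSO without agonist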
# M1 ag: human M1 muscarinic receptor agonism. P11229. CHO-K1 hM1, Fluo-8 calcium fluorescence, agonist mode; 0% DMSO, 100% acetylcholine EC100. activation, % at 3 µM. 360,000 tested, 0.33% active;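 active = activation above the run's mean compound activation plus 3 SD, cut at about 16% in these data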;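 note: peak over basal fluorescence ratio within a 140 s kinetic read after compound addition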
# CHRM1 PAM: potentiates human M1 receptor response to acetylcholine; AID 588819; P11229; CHO-K1 hM1, Fluo-8 calcium fluorescence, ACh EC20; 0% = ACh EC20, 100% = maximal ACh; 360,000 tested, 0.088% active; activation, % at 3 µM; in the data active = activation above about 19%, passing the limit was not always enough
# The depositor's hits bear a star; . = no result given.
SMILES,M5 PAM,M1 antag,CHRM5 agonist,CHRM5 antagonist,M1 ag,CHRM1 PAM
COC(=O)CCCCCCCC(=O)Nc1nnc(C(F)(F)F)s1,-14,1,2,9,-2,-5
Cc1nc(SC(C)C(=O)c2c(N)n(C)c(=O)n(C)c2=O)c2c(C)c(C)sc2n1 (configuration not stated),-3,-8,3,9,-1,2
CCN1CCN(C2=C(Cl)C(=O)N(Cc3ccccc3)C2=O)CC1,-23,78*,-7,24,-5,-22
Cc1ccc(C(=O)Nc2nnc(-c3ccco3)o2)cc1,22*,-2,2,14,-4,7
CCN(CC)c1ccc(/C=N/NC(=O)CNC(=O)c2ccc3c(c2)OCCO3)cc1,5,-35,-7,-2,-11,31*
CCN(CC)c1ccc2cc(C(N)=O)c(=N)oc2c1,-1,-3,3,3,-9,10
CC1CCN(CCCCOc2ccc(C(=O)c3ccccc3)cc2)CC1,-12,55*,-11,3,-3,-24
CCCCN(C=O)c1c(CC)nc2c(OCc3ccc(Cl)cc3)cccn12,-7,-2,-3,7,-8,-10
COc1cc(OC)cc(C(=O)N[C@H](C(=O)OCC(=O)c2ccc(C)c([N+](=O)[O-])c2)C(C)C)c1,5,-10,-5,1,-6,-2
O=C(COc1ccc2ccccc2c1Br)Nc1cccnc1,-4,3,-3,5,2,-6
CCOc1ccc(NS(=O)(=O)c2ccc(C(=O)N3CCCCC3)cc2)cc1,-16,15,19,19,23*,-12
CSCC[C@H](NC(=O)[C@H](Cc1ccccc1)n1c(=O)[nH]c2ccccc2c1=O)C(=O)NCC1CCC(C(=O)O)CC1 (some centres not stated),4,-3,1,3,-3,-2
Cc1ccc(-c2c[n+]3c(n2-c2ccccc2)SCC3)cc1,4,54*,-14,3,-8,-21
O=P(CCCCCCCCCP(=O)(c1ccccc1)c1ccccc1)(c1ccccc1)c1ccccc1,-55,32*,-6,12,2,-10
COc1ccc(/C=C2\SC(=S)N(CCCC(=O)N3CCN(C)CC3)C2=O)cc1,33*,-5,6,11,0,8
Cc1ccccc1Nc1nc(N)nc(COC(=O)c2ccccc2)n1,-1,-10,2,-5,-6,6
C=CCn1c(SC(C)C(=O)NC2(C#N)CCCCC2)nnc1-c1ccc(OC)cc1 (configuration not stated),-1,33*,2,2,-3,-9
COc1cc(/C=C/C(=O)/C=C(O)/C=C/c2ccc(O)c(OC)c2)ccc1O,-18,34,39*,37*,10,-16
CC(=O)CC(C)(C)Nc1nc2ccc([N+](=O)[O-])cc2o1,25*,-8,5,-11,-1,8
COC(=O)c1cccc(NC(=O)NC(=O)c2ccccc2Cl)c1,10,-15,-2,0,0,14
C=CCNC(=O)CN1CCN(C(c2ccccc2)c2ccccc2)CC1,-3,-3,-19,-1,-8,5
COc1cccc(C2CC(=O)N3CN(c4ccccc4F)CSC3=C2C#N)c1 (configuration not stated),-4,-11,3,3,-5,10
Cn1c(=O)c2c(nc(SCC(=O)N3CCc4ccccc4C3)n2C)n(C)c1=O,-4,-5,-3,4,16*,17
O=C(NCc1ccco1)c1cc(C(=O)C2CC2)c[nH]1,3,-4,1,2,-4,0
CCOC(=O)CC1C(=O)NCCN1c1nc2ccc(C)cn2c(=O)c1/C=C1\SC(=S)N(CC(C)C)C1=O (configuration not stated),-6,2,9,8,5,-4
Cc1cc(C)n(CCCN2C(=O)c3cccc4cccc(c34)C2=O)n1,-6,-11,-1,9,-9,10
